From PMC3378255 (ACS chemical neuroscience, 2012)
Read-outs that look alike come from different tables or passages of the source.

How the values were obtained:
[1] = Plasma protein binding, human; format: in vitro ADME; settings: for bound to both human and mouse plasma: human and mouse plasma together; for plasma protein binding (% Bound): human
[2] = tested on: 44 GPCR and other molecular targets; assay: PDSP binding assay panel of 44 GPCR and other molecular targets
Procedure, shortened: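 The Psychoactive Drug Screening Program ran radioligand binding assays across 44 GPCR and other targets. Test compounds were first screened at a single 10 μM concentration. Those showing significant activity then went to Ki determination.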

KOR = KOR (Homo sapiens, UniProt P41145); assay: PDSP radioligand binding assay, KOR
[3] = Plasma protein binding, mouse; format: in vitro ADME
[4] = tested on: Fa2N-4 immortalized human hepatocytes; assay: Hepatic toxicity; format: cell-based; settings: in words
[5] = mouse, microsomes, 1 h

KOR, sequence (P41145 whole entry): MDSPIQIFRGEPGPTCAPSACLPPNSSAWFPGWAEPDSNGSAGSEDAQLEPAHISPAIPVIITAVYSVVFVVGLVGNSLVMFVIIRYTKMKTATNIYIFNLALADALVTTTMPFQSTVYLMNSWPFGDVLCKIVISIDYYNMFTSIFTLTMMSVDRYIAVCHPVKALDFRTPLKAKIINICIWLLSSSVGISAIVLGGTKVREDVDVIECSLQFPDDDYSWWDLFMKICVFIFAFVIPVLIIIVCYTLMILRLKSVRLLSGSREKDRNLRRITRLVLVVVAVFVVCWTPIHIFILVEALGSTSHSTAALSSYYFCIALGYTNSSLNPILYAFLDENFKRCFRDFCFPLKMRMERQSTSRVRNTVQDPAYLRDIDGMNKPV

SMILES | bound to both human and mouse plasma [1] | plasma protein binding (% Bound) ([1]; 1µM) | plasma protein binding (% Bound) ([1]; 10µM) | affinity across the PDSP assay panel ([2]; in words, concentrations up to 10,000 nM) | Ki (KOR) [nM] | plasma protein binding (% Bound) ([3]; 1µM) | plasma protein binding (% Bound) ([3]; 10µM) | toxicity toward human hepatocytes [4] | Ki ([2]; read-out: Ki values for 11 non-opioid targets, weak binding affinity, PDSP panel) [nM] | PAMPA Pe | hepatic microsome stability [5] [% remaining] | PAMPA Pe (pH 7.4) [cm/s]
O=C(c1ccccn1)N(Cc1cccs1)C1(C(=O)NC2CCCCC2)CCCCC1 [1{1}, N-(1-(Cyclohexylcarbamoyl)cyclohexyl)-N-(thiophen-2-ylmethyl)picolinamide] | 90–99% | 99.59 | 99.07 | affinity only for the opioid receptors | 0.6 | 94.05 | 90.70 | significant toxicity | – | – | – | –
Clc1ccc(CSc2nnc(-c3ccccn3)n2Cc2ccco2)cc1Cl [2{8}] | 90–99% | 99.75 | 99.80 | – | – | 99.80 | 99.64 | – | 1000 to 10000 | – | – | –
Cc1ccc(S(=O)(=O)NCc2ccc(C(=O)NCCN(Cc3ccccc3)C(C)C)cc2)cc1 [3{1}, N-(2-(Benzyl(isopropyl)amino)ethyl)-4-((4-methylphenylsulfonamido)methyl)benzamide] | 90–99% | 99.67 | 99.73 | – | – | 98.90 | 98.92 | – | – | 1710–1940 ×10^−6 cm/s | – | –
COc1ccc(N2CCN(CCCNC(=O)Cn3c(=O)c4cccn4c4c(C)ccnc43)CC2)cc1 [4{13}, N-(3-(4-(4-Methoxyphenyl)piperazin-1-yl)propyl)-2-(1-methyl-6-oxopyrido[2,3-e]pyrrolo[1,2-a]pyrazin-5(6H)-yl)acetamide] | 80–94% | 93.96 | 88.54 | – | – | 88.46 | 80.07 | – | – | 2.7e-05 cm/s | 7.3 | 0.000757
